# Screening data as filed in PubChem BioAssay.
# Sampled rows, rich in hits. Any-hit rate of the full collection: about 1.8%.
# CXCR6 block: inhibitors of human CXCR6 receptor | inhibition, % at 20 µM | AID 602244 | CHO-K1 PathHunter CXCR6 beta-arrestin, luminescence | 360,000 compounds, 0.36% hits; in the data active = inhibition above about 34%, passing the limit was not always enough;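 note: antagonist mode with CXCL16 agonist at 10 nM final; 0% = 10 nM CXCL16 with DMSO and 100% = unstimulated wells without agonist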
# EBI2 antag: antagonists of human EBI2 receptor | P32249 | EBI2 beta-arrestin recruitment, luminescence, 7a,25-OHC stimulated | inhibition, % at 5 µM | 360,000 compounds, 0.81% hits | AID 651636; in the data active = inhibition above about 38%;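 note: enzyme fragment complementation signal reports receptor beta-arrestin coupling in cells; 0% = agonist plus DMSO wells and 100% = wells without agonist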
# Beta2AR agonist: agonists of human beta-2 adrenergic receptor inducing internalization | 340,000 compounds, 0.43% hits | Am2.2-beta2AR cells, FAP receptor internalization, flow cytometry | AID 504454 | P07550 | response, % (concentration not given with the values);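 active = response above a set limit, near 3 SD of response in nonfluorescent compounds, cut at about 42% in these data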
# APJ antag: blocks the human apelin receptor APJ; P35414; CHO-K1 APJ beta-arrestin complementation, luminescence; inhibition, % at 20 µM; 330,000 compounds, 0.32% hits;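 active = inhibition above about 40% at 20 µM, limit read from the data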;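 note: cells challenged with 10 nM apelin-13 agonist together with compound; plate controls were apelin-13 plus DMSO wells for no effect and DMSO wells lacking apelin-13 for full effect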
# CCR6 antag: blocks CCL20-driven beta-arrestin recruitment at human CCR6; inhibition, % at 20 µM; P51684; CHO-K1 CCR6 PathHunter beta-arrestin, luminescence, CCL20-stimulated; 340,000 compounds, 0.49% hits;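 active = compounds whose inhibition of the agonist-driven luminescence signal at 20 µM reaches about 50%, limit read from the data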;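 note: cells stimulated with CCL20 at 14 nM final; plate controls were DMSO with CCL20 for no effect and DMSO without agonist for full effect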
# Target sequence (P51684 whole entry, looked up): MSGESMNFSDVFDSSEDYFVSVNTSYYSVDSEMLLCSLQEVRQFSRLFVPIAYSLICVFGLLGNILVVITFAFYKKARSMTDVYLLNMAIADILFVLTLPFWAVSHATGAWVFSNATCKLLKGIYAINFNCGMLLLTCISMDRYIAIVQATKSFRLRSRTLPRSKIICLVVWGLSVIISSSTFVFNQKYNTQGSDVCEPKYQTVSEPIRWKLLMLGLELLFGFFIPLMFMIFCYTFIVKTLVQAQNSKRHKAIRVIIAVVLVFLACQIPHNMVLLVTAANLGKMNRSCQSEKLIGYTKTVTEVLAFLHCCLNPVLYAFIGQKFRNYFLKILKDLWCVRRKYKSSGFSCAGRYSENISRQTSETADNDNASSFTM
# APJ ag: activates the human apelin receptor APJ | P35414 | CHO-K1 APJ PathHunter beta-arrestin, luminescence; 0% DMSO wells, 100% apelin | activation, % at 20 µM | 330,000 compounds, 0.11% hits;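 active = activation more than six SD over the plate average, tested at 20 µM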;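 note: 0% = DMSO alone and 100% = apelin-13 at 10 nM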
#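 Test system: CHO-K1 APJ beta-arrestin complementation cell line | Compound: Single test compound dose, 20 µM final, 1% DMSO | Incubation: Compound 90 min 25 °C, reagent 1 h | Measured by: beta-gal luminescence | Read-out basis: APJ–arrestin association signal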
# Beta2AR ag CP1: agonists of human beta-2 adrenergic receptor; shares compounds with Beta2AR agonist; Am2.2-beta2AR cells, FAP surface receptor, flow cytometry; stronger effect = lower value; percent response (surface receptor), % at 10 µM; 1,100 compounds, 25% hits; AID 540358;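 active = surface receptor percent response at or below 58%, roughly 3 SD from nonfluorescent compounds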
# FAP fluor counter: counter-screen for beta-2AR agonists: fluorescence in Am2.2 cells. shares compounds with Beta2AR agonist. FAP fluorogen flow cytometry, fluorescence counterscreen; stronger effect = lower value. calls only at 10 µM. 1,100 tested, under 10 active;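 active = percent response below a set limit in fluorescence channel 1 and below 50% in channel 8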
# Numbers without * were called inactive; i = inactive; / = no result shown.
SMILES,CXCR6 block,EBI2 antag,Beta2AR agonist,APJ antag,CCR6 antag,APJ ag,Beta2AR ag CP1,FAP fluor counter
COc1ccc(C(=O)OC(C)C(=O)NC2CCCCC2C)cc1S(=O)(=O)N1CCOCC1 (configuration not stated),0.0,-6.9,-4.7,-43.2,-4.2,-7.0,/,/
CCOC(=O)Cc1ccc(Nc2nc(NCc3ccccc3)nc3ccsc23)cc1,-5.3,-4.1,/,/,/,/,/,/
CC(C)(C)c1ccc(/C=C/C(=O)N2CCCCC2)cc1,0.1,1.3,5.7,/,10.0,/,/,/
CCC(=O)N1C(Cc2ccccc2)COC1(C)C (configuration not stated),2.1,-1.0,-0.6,3.5,7.4,-1.6,104.8,i
COc1ccc(C(CCNCc2ccc(N(C)C)cc2)c2ccccc2OC)cc1 (configuration not stated),-13.9,-9.7,31.6,16.2,11.9,-1.3,100.0,i
CCN(CC)C(=O)c1cccc(-c2csc(C(NC(C)=O)c3cccc(OC)c3)n2)c1 (configuration not stated),4.3,3.5,/,/,/,/,/,/
COc1cccc(Nc2nc(C(N)Cc3ccc(Cl)cc3)cs2)n1 (configuration not stated),-10.7,-13.7,/,/,/,/,/,/
CCCc1cc(Nc2cccc(OCC)c2)n2ncnc2n1,8.2,-14.9,48.9*,6.9,-14.4,-4.9,135.9,i
C[C@H]1CN([C@@H](C)CO)C(=O)CCCn2nncc2CO[C@H]1CN(C)S(=O)(=O)c1cccc(F)c1,0.3,-5.9,/,/,/,/,/,/
O=C(Cn1cc2c(n1)CCCC2)NCc1ccccn1,-2.1,-3.6,99.7*,-3.5,0.1,-4.8,105.0,i
O=C(CSc1nnc(-c2ccncc2)n1Cc1ccco1)N1c2ccccc2Sc2ccc(Cl)cc21,27.4,20.9,84.7*,-2.3,20.0,-4.0,6.7*,i
CC1(C)C2CCC1(CS(=O)(=O)N1CCN(c3ccccc3F)CC1)C(=O)C2 (configuration not stated),-8.2,8.7,71.9*,8.5,11.3,2.0,111.7,i
CC(C)NCC(O)c1cc(O)cc(O)c1 (configuration not stated),-2.2,-2.1,0.1,9.0,4.8,1.6,93.3,i
COc1ccccc1CNCC(O)Cn1c2ccccc2c2ccccc21 (configuration not stated),-16.4,-19.0,54.9*,-26.3,-5.9,2.2,110.5,i
O=C(Nc1ccc(N2CCN(C(=O)c3cccs3)CC2)cc1)c1ccc(Br)o1,-7.6,-11.1,6.2,11.9,3.4,-3.3,/,/
Clc1ccccc1-c1ncnc2ccc(Br)cc12,2.2,-6.3,95.9*,-0.2,10.5,-1.8,115.1,i
Nc1nc(-c2ccccc2)nc2nonc12,7.2,-9.2,/,/,/,/,/,/
CCc1nc2ccc(C(=O)NCCOc3ccc(OC)cc3)cn2c1N(C=O)Cc1ccc(OC)cc1,-1.1,36.5,/,/,/,/,/,/
CC(C)C(=O)N1CCC1(C)C(=O)Nc1ccc(-n2cccc2)cc1 (configuration not stated),-1.4,8.3,/,/,/,/,/,/
O=[N+]([O-])c1ccc(C2CCCC/C2=N/O)c([N+](=O)[O-])c1 (configuration not stated),1.9,-4.3,2.3,-11.1,2.7,-0.3,/,/
COc1cc(/C=C2\SC(N)=NC2=O)cc(Cl)c1O,12.1,-5.1,16.5,11.9,7.7,-2.6,/,/
CN(C(=O)c1ccc(NC(=O)Cc2cccc(NC(=O)C3CCN(C(=O)C4CCC4)CC3)c2)cc1)C1CC1,8.4,-9.4,-7.6,/,3.5,/,113.3,i
O=C(CN1CCc2ccccc2C1)Nc1ccccc1F,-0.6,3.9,-4.7,7.8,9.3,1.0,/,/
Cc1[nH]c2ccccc2c1/C=N/NC(=O)c1cccc([N+](=O)[O-])c1,-6.7,-9.2,-0.5,9.3,5.2,2.6,/,/
COc1cc(NC(=O)c2ccc3c(c2)OCO3)ccc1NC(=O)c1ccco1,-6.7,-2.1,-0.6,10.7,9.8,3.8,112.3,i
SMILES,CXCR6 block,EBI2 antag,Beta2AR agonist,APJ antag,CCR6 antag,APJ ag,Beta2AR ag CP1,FAP fluor counter
N#Cc1c(N2CCCC2)nc(N)c2c(N)nc(N3CCCC3)cc12,12.1,17.2,45.6*,-21.1,5.6,8.3,82.9,i
CCOC(=O)N1CCN(Cc2c(F)cccc2F)CC1,1.5,0.5,51.5*,4.6,0.7,-1.9,101.3,i
O=C(Nc1ccc2ncccc2c1)c1ccccc1,9.7,-7.0,9.8,9.0,3.0,0.6,/,/
CC(Sc1nc(-c2ccccc2)cc(C(F)(F)F)n1)C(=O)N1CCCC1 (configuration not stated),-1.1,1.2,53.9*,11.1,7.0,-0.8,54.6*,i
CCCc1cc(=O)n2c(nc3ccccc32)[nH]1,0.0,0.2,67.8*,-28.3,-4.0,-6.9,94.7,i
COc1ccc(C)cc1N1C(=N)/C(=C2/Nc3ccccc3S2)C(c2ccccc2)C1=O (configuration not stated),-6.6,1.4,45.1*,/,10.3,/,84.7,i
Cc1ccc(C(=O)COC(=O)c2cnccn2)cc1C,/,/,/,1.2,/,-0.8,/,/
CN(Cc1ccccc1)S(=O)(=O)c1ccc(NS(=O)(=O)Cc2ccccc2)cc1,-2.0,-2.2,47.8*,-7.1,-1.8,-0.3,33.7*,i
Cc1ccc(Cl)cc1N1CCN(C(=O)Cc2c(C(=O)O)[nH]c3ccc(Cl)cc23)CC1,-2.2,6.4,75.3*,8.7,12.2,-2.5,113.1,i
CC(CCc1ccc(O)cc1)NCCC(c1ccccc1)c1ccccc1 (configuration not stated),-5.7,-8.5,15.8,4.9,-5.1,0.0,68.7,i
O=C(Nc1ccc(-c2nc3ncccc3o2)cc1)c1ccc([N+](=O)[O-])o1,-8.2,-7.8,53.0*,-46.2,-4.7,8.3,27.7*,i
CCn1c2ccccc2c2nnc(SCc3ccccc3)nc21,8.4,8.0,-12.8,3.3,21.7,-3.9,/,/
Cc1nn(-c2ccccn2)c2nc(-c3cccs3)cc(C(=O)NCc3ccco3)c12,4.6,1.1,43.4*,0.2,15.7,-2.5,73.0,i
CSc1ccccc1NC(=O)C(C)N(C)CC(=O)N1CCN(Cc2ccccc2)CC1 (configuration not stated),-6.1,-2.9,1.7,/,16.5,/,/,/
